Data taken from ChEMBL document CHEMBL4138319, “Discovery, Synthesis, Pharmacological Profiling, and Biological Characterization of Brintonamides A-E, Novel Dual Protease and GPCR Modulators from a Marine Cyanobacterium” (J Med Chem, 2018).
Square brackets hold non-standard residues; d marks the D form. Peptide text beside a SMILES is read from it. * marks the point of attachment. X1 = CC[C@H](C)[C@@H](OC(=O)/C=C/c1ccccc1)C(=O)*; dNMeF = CN[C@H](Cc1ccccc1)C(=O)O; NMeL = CN[C@@H](CC(C)C)C(=O)O

Molecular target: T1, C-C chemokine receptor type 10 (Homo sapiens, UniProt P46092)
T1 sequence (P46092 whole entry): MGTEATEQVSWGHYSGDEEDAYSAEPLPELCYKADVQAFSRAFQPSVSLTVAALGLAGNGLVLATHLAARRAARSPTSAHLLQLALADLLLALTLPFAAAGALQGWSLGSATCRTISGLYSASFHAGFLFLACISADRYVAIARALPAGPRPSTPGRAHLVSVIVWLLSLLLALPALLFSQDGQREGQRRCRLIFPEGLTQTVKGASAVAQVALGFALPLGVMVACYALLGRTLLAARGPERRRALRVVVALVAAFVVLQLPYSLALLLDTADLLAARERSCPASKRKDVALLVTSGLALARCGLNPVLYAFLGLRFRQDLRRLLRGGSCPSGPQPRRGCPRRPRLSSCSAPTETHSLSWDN
Test: Antagonist activity at human CCR10 expressed in human U2OS cells assessed as inhibition of CCL27-induced beta-arrestin recruitment pre-incubated for 30 mins before CCL27 stimulation for 90 or 180 mins by chemiluminescence method
Format: functional, cell-based
How it was run: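 PathHunter β-arrestin complementation assay, antagonist mode. Cells co-express ProLink-tagged GPCR and enzyme-acceptor-tagged β-arrestin and are pre-incubated with sample for 30 min at 37 °C or room temperature. Dose-response: 10 points, 3-fold dilutions from 20 μM, in duplicate.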

## CC[C@H](C)[C@@H](OC(=O)/C=C/c1ccccc1)C(=O)N1CCC[C@H]1C(=O)NCC(=O)N(C)[C@@H](CC(C)C)C(=O)N[C@@H](C)C(=O)N(C)[C@H](Cc1ccccc1)C(=O)N1CCC[C@H]1C(=O)OC (X1-PG[NMeL]A[dNMeF]P-OMe)
  IC50: 440 nM
